{"data": "Results of several laboratories", "effect on": "cell growth or viability", "note": "Lines come from different studies, so protocols differ."}
{"SMILES": "O=C(Nc1ccc(Cl)cc1)Nc1cccc(-c2cn(Cc3cccc(Br)c3)nn2)c1", "cell line": "PC-9", "assay": "CCK-8", "conditions": "20 µM, 72 h", "measurement": "viability", "result": "101%"}
{"SMILES": "O=C(NCc1cn(Cc2ccc(Br)cc2)nn1)Nc1ccc(Cl)cc1", "cell line": "PC-9", "assay": "CCK-8", "conditions": "50 µM, 72 h", "measurement": "viability", "result": "179%"}
{"SMILES": "CCCCCCCCCCCCCCCCCCOc1cccc(CC(=O)OCC[N+](CC)(CC)CC)c1", "cell line": "EKVX", "assay": "SRB", "conditions": "10 µM", "measurement": "inhibition", "result": "22.3%"}
{"SMILES": "NCC(=O)Nc1ccccc1/N=c1\\cc(-c2ccc3c(c2)OCCO3)oc2ccccc12", "cell line": "HCT-116", "assay": "CCK-8", "conditions": "1 µM", "measurement": "inhibition", "result": "16.4%"}
{"SMILES": "O=C(Nc1ccc(Cl)cc1)Nc1nc2cc(-c3ccc4ncn(Cc5ccccc5)c(=O)c4c3)ccc2s1", "cell line": "PC-9", "assay": "MTT", "conditions": "72 h", "measurement": "IC50", "result": "> 20 µM"}
{"SMILES": "COc1ccc(NC(=O)NCc2cn(Cc3ccc(Cl)cc3)nn2)cc1", "cell line": "PC-9", "assay": "CCK-8", "conditions": "50 µM, 72 h", "measurement": "viability", "result": "104%"}
{"SMILES": "O=C(NCc1cn(Cc2cccc(Cl)c2)nn1)Nc1ccc(Cl)cc1", "cell line": "PC-9", "assay": "CCK-8", "conditions": "20 µM, 72 h", "measurement": "viability", "result": "90.9%"}
{"SMILES": "COc1ccc(NC(=O)Nc2ccc(-c3cn(Cc4cccc(Cl)c4)nn3)cc2)cc1", "cell line": "PC-9", "assay": "CCK-8", "conditions": "20 µM, 72 h", "measurement": "viability", "result": "98.2%"}
{"SMILES": "CCCCCCCCCCCCCCCCCCOc1ccc(CC(=O)OCC[N+]2(C)CCCCC2)cc1", "cell line": "EKVX", "assay": "SRB", "conditions": "10 µM", "measurement": "inhibition", "result": "2.11%"}
{"SMILES": "NCCC(=O)Nc1ccccc1/N=c1\\cc(-c2ccc3nc(N)oc3c2)oc2ccc(O)cc12", "cell line": "HCT-116", "assay": "CCK-8", "conditions": "1 µM", "measurement": "inhibition", "result": "15%"}
{"SMILES": "O=C(Nc1ccc(Cl)cc1)Nc1ccc(-c2cn(Cc3cccc(Cl)c3)nn2)cc1", "cell line": "PC-9", "assay": "CCK-8", "conditions": "50 µM, 72 h", "measurement": "viability", "result": "76.4%"}
{"SMILES": "C[C@H](Nc1ccc2c(c1)OCCn1cc(N3C(=O)OC[C@H]3C(F)F)nc1-2)C(N)=O", "cell line": "AGS", "assay": "ATP luminescence", "conditions": "5 days", "measurement": "EC50", "result": "0.158 µM"}
{"SMILES": "COc1ccc(NC(=O)NCc2cn(Cc3ccc(Br)cc3)nn2)cc1", "cell line": "PC-9", "assay": "CCK-8", "conditions": "50 µM, 72 h", "measurement": "viability", "result": "143%"}
{"SMILES": "O=C(Nc1ccccc1/N=c1\\cc(-c2ccc3c(c2)OCO3)oc2ccccc12)N1CCOCC1", "cell line": "HCT-116", "assay": "CCK-8", "conditions": "1 µM", "measurement": "inhibition", "result": "11.2%"}
{"SMILES": "N#CCCN(C(=O)CCl)c1ccc2c(c1)OCCN2CC(=O)N1CCC(C(=O)Nc2ccc(C(=O)NCCCCCCC(=O)NO)cc2)CC1", "cell line": "U-87 MG", "assay": "MTT", "measurement": "EC50", "result": "> 50 µM"}
{"SMILES": "Cc1nc(Nc2ncc(C(=O)Nc3c(C)cccc3Cl)s2)cc(N2CC[C@H](O)C2)n1", "cell line": "WSUDLCL2", "assay": "ATP luminescence", "conditions": "10 µM, 72 h", "measurement": "inhibition", "result": "13%"}
{"SMILES": "COc1ccc(NC(=O)Nc2cccc(-c3cn(Cc4cccc(Cl)c4)nn3)c2)cc1", "cell line": "PC-9", "assay": "CCK-8", "conditions": "20 µM, 72 h", "measurement": "viability", "result": "143%"}
{"SMILES": "NCC(=O)Nc1ccccc1/N=c1\\cc(-c2ccc3c(c2)OCO3)oc2c(N)cccc12", "cell line": "HCT-116", "assay": "CCK-8", "conditions": "1 µM", "measurement": "inhibition", "result": "14.3%"}
{"SMILES": "O=C(Nc1cccc(C(F)(F)F)c1)Nc1nc2cc(-c3ccc4ncn(CCN5CCOCC5)c(=O)c4c3)ccc2s1", "cell line": "PC-9", "assay": "MTT", "conditions": "72 h", "measurement": "IC50", "result": "> 20 µM"}
{"SMILES": "CCCCCCCCCCCCCCCCCCOc1cccc(CC(=O)OCC[N+]2(C)CCCCC2)c1", "cell line": "EKVX", "assay": "SRB", "conditions": "10 µM", "measurement": "inhibition", "result": "3.05%"}
{"SMILES": "O=C(NCCc1ccccc1)Nc1nc2cc(-c3ccc4ncn(CCN5CCOCC5)c(=O)c4c3)ccc2s1", "cell line": "PC-9", "assay": "MTT", "conditions": "72 h", "measurement": "IC50", "result": "8.14 µM"}
{"SMILES": "CCCCCCCCCCCCCCCCCCOc1ccc(CC(=O)OCC[N+](CC)(CC)CC)cc1", "cell line": "EKVX", "assay": "SRB", "conditions": "10 µM", "measurement": "inhibition", "result": "12.5%"}
{"SMILES": "COc1ccc2/c(=N/c3ccccc3NC(=O)[C@H](C)N)cc(-c3ccc4c(c3)OCCO4)oc2c1", "cell line": "HCT-116", "assay": "CCK-8", "conditions": "1 µM", "measurement": "inhibition", "result": "16.5%"}
{"SMILES": "COc1ccc(NC(=O)Nc2cccc(-c3cn(Cc4ccccc4C)nn3)c2)cc1", "cell line": "PC-9", "assay": "CCK-8", "conditions": "50 µM, 72 h", "measurement": "viability", "result": "98.2%"}
{"SMILES": "NCC(=O)Nc1ccccc1/N=c1\\cc(-c2ccc3c(c2)OCO3)oc2c([N+](=O)[O-])cccc12", "cell line": "HCT-116", "assay": "CCK-8", "conditions": "1 µM", "measurement": "inhibition", "result": "12.2%"}
{"SMILES": "COc1ccc(NC(=O)Nc2cccc(-c3cn(Cc4ccc(Br)cc4)nn3)c2)cc1", "cell line": "PC-9", "assay": "CCK-8", "conditions": "50 µM, 72 h", "measurement": "viability", "result": "90.3%"}
{"SMILES": "O=C(Nc1ccc(Cl)cc1)Nc1cccc(-c2cn(Cc3cccc(Cl)c3)nn2)c1", "cell line": "PC-9", "assay": "CCK-8", "conditions": "20 µM, 72 h", "measurement": "viability", "result": "102%"}
{"SMILES": "O=C(NN=Cc1ccc(O)cc1)c1nc2ccccc2s1", "cell line": "HCT-116", "assay": "MTT", "conditions": "100 µM, 48 h", "measurement": "cell death", "result": "50%"}
{"SMILES": "NC(=O)C1CCCN1C(=O)Nc1ccccc1/N=c1\\cc(-c2ccc3c(c2)OCCO3)oc2cc(F)ccc12 (stereo not drawn)", "cell line": "HCT-116", "assay": "CCK-8", "conditions": "1 µM", "measurement": "inhibition", "result": "13.6%"}
{"SMILES": "O=C(Nc1ccc(Cl)cc1)Nc1cccc(-c2cn(Cc3ccc(Cl)cc3)nn2)c1", "cell line": "PC-9", "assay": "CCK-8", "conditions": "50 µM, 72 h", "measurement": "viability", "result": "110%"}
{"SMILES": "O=C(Nc1cccc(F)c1)Nc1nc2cc(-c3ccc4ncn(CCN5CCOCC5)c(=O)c4c3)ccc2s1", "cell line": "PC-9", "assay": "MTT", "conditions": "72 h", "measurement": "IC50", "result": "> 20 µM"}
{"SMILES": "Cc1ccccc1Cn1cc(-c2cccc(NC(=O)Nc3ccc(F)cc3)c2)nn1", "cell line": "PC-9", "assay": "CCK-8", "conditions": "50 µM, 72 h", "measurement": "viability", "result": "123%"}
{"SMILES": "O=C(Nc1cccc(-c2cn(Cc3ccc(Cl)cc3)nn2)c1)Nc1ccccc1Br", "cell line": "PC-9", "assay": "CCK-8", "conditions": "20 µM, 72 h", "measurement": "viability", "result": "130%"}
{"SMILES": "Cc1nc(NC(=O)N2CCC[C@H]2C(N)=O)sc1-c1ccnc(C(C)(C)C(F)(F)F)c1", "cell line": "KYSE-510", "assay": "ATP luminescence", "conditions": "5 days", "measurement": "EC50", "result": "1.5 µM"}
{"SMILES": "CNCCC(=O)Nc1ccccc1/N=c1\\cc(-c2ccc3nc(N)oc3c2)oc2ccccc12", "cell line": "HCT-116", "assay": "CCK-8", "conditions": "1 µM", "measurement": "inhibition", "result": "76.8%"}
{"SMILES": "CCCCCCCCCCCCCCCCCCOc1ccccc1CC(=O)OCC[N+]1(C)CCCC1", "cell line": "EKVX", "assay": "SRB", "conditions": "10 µM", "measurement": "inhibition", "result": "46.1%"}
{"SMILES": "O=C(NCc1ccccc1)Nc1nc2cc(-c3ccc4ncn(Cc5ccccc5)c(=O)c4c3)ccc2s1", "cell line": "PC-9", "assay": "MTT", "conditions": "72 h", "measurement": "IC50", "result": "> 20 µM"}
{"SMILES": "O=C(NCc1cn(Cc2ccc(Cl)cc2)nn1)Nc1ccc(Cl)cc1", "cell line": "PC-9", "assay": "CCK-8", "conditions": "50 µM, 72 h", "measurement": "viability", "result": "81.7%"}
{"SMILES": "CCCCCCCCCCCCCCCCCCOc1ccccc1CC(=O)OCCC[N+](C)(C)C", "cell line": "EKVX", "assay": "SRB", "conditions": "10 µM", "measurement": "inhibition", "result": "21%"}
{"SMILES": "CCC(=O)Nc1nc2cc(-c3ccc4ncn(Cc5ccccc5)c(=O)c4c3)ccc2s1", "cell line": "PC-9", "assay": "MTT", "conditions": "72 h", "measurement": "IC50", "result": "> 20 µM"}
{"SMILES": "CCCCCCCCCCCCCCCCCCOc1cccc(CC(=O)OCC[N+]2(C)CCCC2)c1", "cell line": "EKVX", "assay": "SRB", "conditions": "10 µM", "measurement": "inhibition", "result": "1.14%"}
{"SMILES": "O=C(Nc1ccc(-c2cn(Cc3ccc(Br)cc3)nn2)cc1)Nc1ccccc1Br", "cell line": "PC-9", "assay": "CCK-8", "conditions": "20 µM, 72 h", "measurement": "viability", "result": "85%"}
